Laboratory results as given in PubChem BioAssay.
Calls of active or inactive are those of the source.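 The calls were made as follows, unless noted: active = mean duplicate potentiation above the buffer control mean plus 5 SD of buffer wells; inactive = the rest.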

Target: Potassium voltage-gated channel subfamily KQT member 2 (Rattus norvegicus) (UniProt O88943)
Assay: KCNQ2 thallium flux enhancement – KCNQ2-CHO-K1 cells, selectivity assay for KCNQ1 potentiator project (AID 493009);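 also: assay conditions were tuned for KCNQ1 rather than KCNQ2 modulators; signal is max minus min fluorescence divided by baseline after thallium stimulus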
Details: FluxOR thallium flux fluorescence, at 10 µM; stronger effect = higher value, scaled: buffer 0, activator control 100

Sequence of Potassium voltage-gated channel subfamily KQT member 2 (Rattus norvegicus) (O88943 whole entry, looked up): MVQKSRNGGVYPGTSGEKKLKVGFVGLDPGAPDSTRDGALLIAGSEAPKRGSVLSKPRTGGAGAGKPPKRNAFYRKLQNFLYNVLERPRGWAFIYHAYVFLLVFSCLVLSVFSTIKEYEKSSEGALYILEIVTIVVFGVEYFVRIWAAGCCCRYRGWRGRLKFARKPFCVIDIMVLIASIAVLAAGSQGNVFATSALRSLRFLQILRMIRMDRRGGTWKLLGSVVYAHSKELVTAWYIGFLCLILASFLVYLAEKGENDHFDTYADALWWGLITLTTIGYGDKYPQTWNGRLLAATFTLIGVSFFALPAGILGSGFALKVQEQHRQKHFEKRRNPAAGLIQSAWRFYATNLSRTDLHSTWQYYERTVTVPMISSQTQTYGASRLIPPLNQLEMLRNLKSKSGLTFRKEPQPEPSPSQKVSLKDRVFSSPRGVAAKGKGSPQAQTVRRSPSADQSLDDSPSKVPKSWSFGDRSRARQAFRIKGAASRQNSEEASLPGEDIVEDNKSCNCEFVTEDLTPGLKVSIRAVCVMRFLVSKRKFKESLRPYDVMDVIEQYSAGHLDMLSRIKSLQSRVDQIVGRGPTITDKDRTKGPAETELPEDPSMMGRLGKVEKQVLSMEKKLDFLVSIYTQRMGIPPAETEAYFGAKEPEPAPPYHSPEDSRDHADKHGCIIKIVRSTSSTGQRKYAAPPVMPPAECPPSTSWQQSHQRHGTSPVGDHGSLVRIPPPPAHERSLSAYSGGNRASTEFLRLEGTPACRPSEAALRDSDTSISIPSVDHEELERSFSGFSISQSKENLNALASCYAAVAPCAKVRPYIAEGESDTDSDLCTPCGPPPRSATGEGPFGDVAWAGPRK

Q: How did the outcome turn out when `COc1cccc(OC)c1C(=O)Nc1cccc(-c2ccc3nncn3n2)c1` was run?
A: inactive

Q: How did the outcome turn out when `O=C(NNc1nc2c(F)cccc2s1)c1cc(=O)c2ccccc2o1` was run?
A: inactive

Q: `CCCCCCCN1N=C(C)C(C(=O)c2ccccc2)C1=O` (stereo not given) was tested. Which outcome did it give?
A: inactive

Q: For `OC(CON=C1c2ccccc2-c2ccccc21)CN1CCNCC1` (stereo not given), which outcome is on record?
A: inactive

Q: With `CCOC(=O)Cc1csc(NC(=S)NC(=O)c2ccccc2Br)n1` as the compound, how does the potentiation read?
A: 239% (active)

Q: Which outcome does the source give for `Cc1cc(C(=O)N/N=C/C=C/c2ccc3c(c2)OCO3)n[nH]1` here?
A: inactive

Q: Which outcome does the source give for `O=C(CNC(=O)C(c1ccccc1)c1ccccc1)N/N=C/c1ccc(O)cc1O` here?
A: inactive

Q: With `O=C(Nc1nnc(-c2ccc3c(c2)CCCC3)o1)c1ccc(Cl)cc1Cl` as the compound, how does the potentiation read?
A: 442% (active)

Q: How did the outcome turn out when `CCCCN(CCCC)C(=S)NC(=O)C(C)(C)C` was run?
A: inactive

Q: With `Cc1cc(C)n(/N=C/c2cc(Cl)cc(Cl)c2O)c(=O)c1` as the compound, how does the outcome read?
A: inactive

Q: How did the potentiation turn out when `Cc1c(-c2ccccc2)sc2nc[nH]c(=S)c12` was run?
A: 304% (active)

Q: For `Cc1cccc(NC(=S)N/N=C(\c2ccccc2)C(C)C)c1`, which potentiation is on record?
A: 152% (active)

Q: For `O=c1ccc(N=Nc2ccccc2)ccc1O`, which potentiation is on record?
A: 430% (active)

Q: With `CC(C)OC(=O)c1c(NS(=O)(=O)c2ccccc2)sc2c1CCCC2` as the compound, how does the potentiation read?
A: 338% (active)

Q: Which potentiation does the source give for `CCNC(=S)Nc1nc2c(cc1C(=O)OCC)CCCC2` here?
A: 177% (active)

Q: `C/C(=N/NC(=O)c1cc(C2CC2)[nH]n1)c1cccs1` was tested. Which outcome did it give?
A: inactive

Q: Which potentiation does the source give for `CC1(C)CC[C@]2(C(=O)O)CC[C@]3(C)C(=CCC4[C@@]5(C)CC[C@H](O)C(C)(C)C5[C@H](O)C[C@]43C)[C@@H]2C1` (stereo not given in full) here?
A: 182% (active)

Q: For `CC1(C)CC(=O)C2=C(C1)N(c1cccc(Cl)c1)C(=O)NC2(C(F)(F)F)C(F)(F)F`, which outcome is on record?
A: inactive

Q: Which outcome does the source give for `Cc1cccc(OCC(=O)O/N=C(\N)c2ccc(Cl)cc2)c1` here?
A: inactive

Q: Which outcome does the source give for `O=C(COc1ccccc1Cl)N(Cc1cccs1)C1CCS(=O)(=O)C1` (stereo not given) here?
A: inactive

Q: `Nc1cc(=O)[nH]c(SCC(=O)N2CCN(S(=O)(=O)c3ccc4ccccc4c3)CC2)n1` was tested. Which outcome did it give?
A: inactive

Q: `O=C(NCc1ccccc1)/C(=C/c1ccccc1)NC(=O)c1ccco1` was tested. Which outcome did it give?
A: inactive

Q: Which outcome does the source give for `COc1ccc(C)c2sc(NC(=O)C3=COCCO3)nc12` here?
A: inactive

Q: `N#CC(c1cccc(Cl)c1)c1ccc2c(C(F)(F)F)cc(C(F)(F)F)nc2n1` (stereo not given) was tested. Which potentiation did it give?
A: 298% (active)

Q: How did the potentiation turn out when `O=C(N/N=C/c1ccccn1)c1cc(-c2ccc(Br)cc2)nc2ccccc12` was run?
A: 174% (active)

Q: For `Cc1ccc(NC(=O)CCS(=O)(=O)c2cccc3nonc23)c(Br)c1`, which outcome is on record?
A: inactive

Q: For `CCCCCC/C(C)=C1/SC(=S)NC1=O`, which potentiation is on record?
A: 612% (active)

Q: How did the potentiation turn out when `Cc1[nH]c(-c2ccccn2)nc(=S)c1Cl` was run?
A: 262% (active)

Q: With `Cc1ccc(C)c(N(CC(=O)NC2CCCC2)C(=O)CCC(=O)Nc2nccs2)c1` as the compound, how does the outcome read?
A: inactive

Q: With `CC/C(=N\NC(=S)Nc1cccc(C)c1)c1ccccc1` as the compound, how does the potentiation read?
A: 216% (active)

Q: With `O=C(NN1C(=O)C2C(c3ccccc3)C=CC(c3ccccc3)C2C1=O)c1ccncc1` (stereo not given) as the compound, how does the potentiation read?
A: 152% (active)

Q: Which outcome does the source give for `Nc1nc(NCc2ccco2)nc(NC2CCCCC2)c1[N+](=O)[O-]` here?
A: inactive

Q: With `O=c1c(O)c(-c2ccc3c(c2)OCO3)oc2ccccc12` as the compound, how does the potentiation read?
A: 162% (active)

Q: How did the potentiation turn out when `Cc1ccc(OCC(=O)NNC(=S)NC(=O)c2cccs2)c(C)c1` was run?
A: 238% (active)

Q: With `N=C1S/C(=C\c2ccc(-c3cccc(Cl)c3)o2)C(=O)N1c1nccs1` as the compound, how does the outcome read?
A: inactive

Q: `CC1=CC(=O)C(C(C)C)=CC1=NC(=O)c1ccc(C)cc1` was tested. Which outcome did it give?
A: inactive

Q: For `COc1ccc(NC(=O)C(=O)NNC(=O)c2cccs2)c(OC)c1`, which potentiation is on record?
A: 220% (active)

Q: Which potentiation does the source give for `COC(=O)c1sc(-c2ccc(C(C)(C)C)cc2)cc1NC(=O)/C=C/C(=O)O` here?
A: 320% (active)

Q: For `O=S1(=O)Nc2c(ccc3cccnc23)-c2ccccc21`, which potentiation is on record?
A: 154% (active)

Q: How did the potentiation turn out when `O=C(NC(=S)Nc1ccccc1N1CCOCC1)c1ccc(-c2ccccc2F)o1` was run?
A: 182% (active)

Target: Potassium voltage-gated channel subfamily KQT member 1 (Homo sapiens) (UniProt P51787)
Assay: KCNQ1 activators by electrophysiology – IonWorks patch clamp, KCNQ1-CHO cells, orthogonal assay for KCNQ1 potentiator project, confirmation (AID 493184;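 active = current rise at least 3 SD above the untreated control mean in each of two repeat wells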;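 as to current potentiation: percent change of the same well's current before compound addition so 0% = no change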)
Details: automated patch clamp current, at 10 µM; stronger effect = higher value
In short: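 Read-out: Percent current increase versus pre-compound level | Assay system: CHO cells carrying KCNQ1 | Measured by: Automated perforated-patch electrophysiology | Medium: External bath solution at pH 7.4 | Dosing: One dose, 10 µM final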

Sequence of Potassium voltage-gated channel subfamily KQT member 1 (Homo sapiens) (P51787 whole entry, looked up): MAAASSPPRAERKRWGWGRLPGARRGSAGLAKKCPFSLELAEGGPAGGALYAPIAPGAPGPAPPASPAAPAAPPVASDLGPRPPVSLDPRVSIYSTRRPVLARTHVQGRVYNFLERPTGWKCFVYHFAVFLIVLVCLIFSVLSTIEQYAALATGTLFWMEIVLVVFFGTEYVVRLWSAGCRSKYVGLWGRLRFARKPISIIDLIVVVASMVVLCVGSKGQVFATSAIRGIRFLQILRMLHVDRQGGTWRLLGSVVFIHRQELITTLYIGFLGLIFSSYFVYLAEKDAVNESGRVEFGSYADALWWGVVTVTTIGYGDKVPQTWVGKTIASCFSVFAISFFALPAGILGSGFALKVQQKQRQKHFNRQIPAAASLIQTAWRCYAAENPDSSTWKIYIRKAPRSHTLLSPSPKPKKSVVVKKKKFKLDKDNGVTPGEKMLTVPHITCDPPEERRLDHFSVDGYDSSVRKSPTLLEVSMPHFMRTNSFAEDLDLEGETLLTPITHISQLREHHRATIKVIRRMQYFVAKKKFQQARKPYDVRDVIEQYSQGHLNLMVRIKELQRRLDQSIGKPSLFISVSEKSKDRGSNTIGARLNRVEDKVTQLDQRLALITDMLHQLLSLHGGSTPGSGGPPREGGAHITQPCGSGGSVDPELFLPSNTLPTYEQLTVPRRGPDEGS

Q: With `COc1cccc(OC)c1C(=O)Nc1cccc(-c2ccc3nncn3n2)c1` as the compound, how does the outcome read?
A: inactive

Q: `O=C(NNc1nc2c(F)cccc2s1)c1cc(=O)c2ccccc2o1` was tested. Which outcome did it give?
A: inactive

Q: `CCCCCCCN1N=C(C)C(C(=O)c2ccccc2)C1=O` (stereo not given) was tested. Which outcome did it give?
A: inactive

Q: Which outcome does the source give for `OC(CON=C1c2ccccc2-c2ccccc21)CN1CCNCC1` (stereo not given) here?
A: inactive

Q: With `CCOC(=O)Cc1csc(NC(=S)NC(=O)c2ccccc2Br)n1` as the compound, how does the outcome read?
A: inactive

Q: `Cc1cc(C(=O)N/N=C/C=C/c2ccc3c(c2)OCO3)n[nH]1` was tested. Which outcome did it give?
A: inactive

Q: `O=C(CNC(=O)C(c1ccccc1)c1ccccc1)N/N=C/c1ccc(O)cc1O` was tested. Which outcome did it give?
A: inactive

Q: How did the outcome turn out when `O=C(Nc1nnc(-c2ccc3c(c2)CCCC3)o1)c1ccc(Cl)cc1Cl` was run?
A: inactive

Q: With `CCCCN(CCCC)C(=S)NC(=O)C(C)(C)C` as the compound, how does the outcome read?
A: inactive

Q: Which outcome does the source give for `Cc1cc(C)n(/N=C/c2cc(Cl)cc(Cl)c2O)c(=O)c1` here?
A: inactive

Q: How did the outcome turn out when `Cc1c(-c2ccccc2)sc2nc[nH]c(=S)c12` was run?
A: inactive

Q: `Cc1cccc(NC(=S)N/N=C(\c2ccccc2)C(C)C)c1` was tested. Which outcome did it give?
A: inactive

Q: `O=c1ccc(N=Nc2ccccc2)ccc1O` was tested. Which outcome did it give?
A: inactive

Q: `CC(C)OC(=O)c1c(NS(=O)(=O)c2ccccc2)sc2c1CCCC2` was tested. Which outcome did it give?
A: inactive

Q: Which outcome does the source give for `CCNC(=S)Nc1nc2c(cc1C(=O)OCC)CCCC2` here?
A: inactive

Q: For `C/C(=N/NC(=O)c1cc(C2CC2)[nH]n1)c1cccs1`, which outcome is on record?
A: inactive

Q: Which outcome does the source give for `CC1(C)CC[C@]2(C(=O)O)CC[C@]3(C)C(=CCC4[C@@]5(C)CC[C@H](O)C(C)(C)C5[C@H](O)C[C@]43C)[C@@H]2C1` (stereo not given in full) here?
A: inactive

Q: How did the outcome turn out when `CC1(C)CC(=O)C2=C(C1)N(c1cccc(Cl)c1)C(=O)NC2(C(F)(F)F)C(F)(F)F` was run?
A: inactive

Q: With `Cc1cccc(OCC(=O)O/N=C(\N)c2ccc(Cl)cc2)c1` as the compound, how does the outcome read?
A: inactive

Q: How did the outcome turn out when `O=C(COc1ccccc1Cl)N(Cc1cccs1)C1CCS(=O)(=O)C1` (stereo not given) was run?
A: inactive

Q: How did the outcome turn out when `Nc1cc(=O)[nH]c(SCC(=O)N2CCN(S(=O)(=O)c3ccc4ccccc4c3)CC2)n1` was run?
A: inactive

Q: With `O=C(NCc1ccccc1)/C(=C/c1ccccc1)NC(=O)c1ccco1` as the compound, how does the outcome read?
A: inactive

Q: For `COc1ccc(C)c2sc(NC(=O)C3=COCCO3)nc12`, which outcome is on record?
A: inactive

Q: With `N#CC(c1cccc(Cl)c1)c1ccc2c(C(F)(F)F)cc(C(F)(F)F)nc2n1` (stereo not given) as the compound, how does the outcome read?
A: inactive

Q: How did the outcome turn out when `O=C(N/N=C/c1ccccn1)c1cc(-c2ccc(Br)cc2)nc2ccccc12` was run?
A: inactive

Q: For `Cc1ccc(NC(=O)CCS(=O)(=O)c2cccc3nonc23)c(Br)c1`, which outcome is on record?
A: inactive

Q: How did the outcome turn out when `CCCCCC/C(C)=C1/SC(=S)NC1=O` was run?
A: inactive

Q: Which outcome does the source give for `Cc1[nH]c(-c2ccccn2)nc(=S)c1Cl` here?
A: inactive

Q: `Cc1ccc(C)c(N(CC(=O)NC2CCCC2)C(=O)CCC(=O)Nc2nccs2)c1` was tested. Which outcome did it give?
A: inactive

Q: With `CC/C(=N\NC(=S)Nc1cccc(C)c1)c1ccccc1` as the compound, how does the outcome read?
A: inactive

Q: `O=C(NN1C(=O)C2C(c3ccccc3)C=CC(c3ccccc3)C2C1=O)c1ccncc1` (stereo not given) was tested. Which outcome did it give?
A: inactive

Q: With `Nc1nc(NCc2ccco2)nc(NC2CCCCC2)c1[N+](=O)[O-]` as the compound, how does the outcome read?
A: inactive

Q: For `O=c1c(O)c(-c2ccc3c(c2)OCO3)oc2ccccc12`, which outcome is on record?
A: inactive

Q: For `Cc1ccc(OCC(=O)NNC(=S)NC(=O)c2cccs2)c(C)c1`, which outcome is on record?
A: inactive

Q: How did the outcome turn out when `N=C1S/C(=C\c2ccc(-c3cccc(Cl)c3)o2)C(=O)N1c1nccs1` was run?
A: inactive

Q: With `CC1=CC(=O)C(C(C)C)=CC1=NC(=O)c1ccc(C)cc1` as the compound, how does the outcome read?
A: inactive

Q: Which outcome does the source give for `COc1ccc(NC(=O)C(=O)NNC(=O)c2cccs2)c(OC)c1` here?
A: inactive

Q: `COC(=O)c1sc(-c2ccc(C(C)(C)C)cc2)cc1NC(=O)/C=C/C(=O)O` was tested. Which current potentiation did it give?
A: 20.6% (active)

Q: Which outcome does the source give for `O=S1(=O)Nc2c(ccc3cccnc23)-c2ccccc21` here?
A: inactive

Q: How did the outcome turn out when `O=C(NC(=S)Nc1ccccc1N1CCOCC1)c1ccc(-c2ccccc2F)o1` was run?
A: inactive
